In brackets after ≈: the same amount, converted by molar mass. Activity calls are given as the source filed them. The rule behind the calls is not given here.
What was measured:
[1] = test system: Plasmodium falciparum; assay: Antimicrobial activity against chloroquine-sensitive Plasmodium falciparum 3D7 after 72 hrs; assay type: functional, organism-based; conditions: 3D7, 72 h
[2] = test system: Plasmodium falciparum; assay: Antimicrobial activity against chloroquine-resistant Plasmodium falciparum W2 after 72 hrs; assay type: functional, organism-based; conditions: W2, 72 h
[3] = test system: Trypanosoma brucei brucei; assay: Antimicrobial activity against Trypanosoma brucei brucei clone 427-221a after 48 hrs; assay type: functional, organism-based
Outline: (§1)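 Bloodstream-form T. b. brucei in Baltz medium (~10^4/ml) and HL-60 cells in RPMI 1640 (~10^5/ml), both with 16.7% FBS, were exposed 48 h at 37°C in 5% CO2 to compound up to 10 µM in 1% final DMSO. Live cells were hemocytometer-counted, by motility (trypanosomes) or trypan blue exclusion (HL-60). EC50 was taken by regression versus DMSO cultures from three experiments. MIC was the lowest fully lethal concentration, judged microscopically.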

[4] = (§2) Cytotoxicity against human HL60 cells; assay type: cell-based, HL-60; conditions: human, HL-60 cells; read-out: MIC; outline: as §1
[5] = test system: HL-60; assay: as §2; assay type: cell-based; conditions: Homo sapiens, HL-60; outline: as §1
[6] = Selectivity index, ratio of EC50 for HL60 cells to EC50 for Trypanosoma brucei brucei clone 427-221a; assay type: functional, HL-60; outline: as §1
[7] = Selectivity index, ratio of MIC for HL60 cells to MIC for Trypanosoma brucei brucei clone 427-221a; assay type: functional, HL-60; outline: as §1
[8] = test system: Leishmania donovani; assay: Antileishmanial activity against Leishmania donovani MHOM/SD/00/1S-2D promastigotes assessed as parasite death at 10 uM after 72 hrs; assay type: functional
Outline: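 Promastigotes seeded at 1.5 x 10^5 cells/ml in medium 199 with 10% heat-inactivated FBS. Compound added at a final 10 µM, in triplicate, in sealed flasks at 27°C for up to 7 days. Aliquots taken daily and viability read by CellTiter-Glo luminescence. Result given as percent reduction in viability relative to DMSO-treated cultures. Controls were K11777 or amphotericin B at 10 µM.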

[9] = test system: Leishmania major; assay: Antileishmanial activity against Leishmania major MHOM/IL/81/FE/BNI amastigotes after 48 hrs; assay type: functional, organism-based
Outline: (§3)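 Peritoneal macrophages from BALB/c mice (6-8 wk) adhered 2 h at 37°C, infected 24 h with stationary-phase L. major promastigotes at 10:1 parasite:macrophage, washed, then exposed 48 h to compound at 0.0001 to 10 µM. Intracellular amastigotes stained with acridine orange/ethidium bromide and counted by fluorescence microscopy; percent amastigotes cleared versus DMSO-treated cultures; three repeats.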

[10] = test system: Entamoeba histolytica; assay: Antimicrobial activity against Entamoeba histolytica HM1 IMSS trophozoites after 48 hrs; assay type: functional, organism-based; conditions: 60 h, in the assay text read “60 hrs” for “48 hrs”
Outline: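 Trophozoites were grown axenically in TYI-S-33 with 10% bovine adult serum and seeded at ~10^4 cells/well. Compound (range up to 10 µM) was added to 48-h log-phase cultures, then incubated 60 h at 37°C under anaerobic conditions. Viability was read by CellTiter-Glo luminescence. EC50 came from quadruplicate wells in two independent experiments.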

[11] = test system: Trichomonas vaginalis; assay: Antimicrobial activity against Trichomonas vaginalis G3 assessed as parasite death at 10 uM after 24 hrs; assay type: functional
Outline: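 G3 strain grown in Diamond's medium at 37°C. Assay culture set up as 0.5 ml dense culture diluted into 5.0 ml complete medium. Compound at a final 10 µM for 24 h at 37°C. Motile cells counted by hemocytometer. Result is percent dead parasites relative to DMSO-treated cultures, from five separate experiments. Controls were untreated, DMSO and metronidazole.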

[12] = Cytotoxicity against BALB/c mouse peritoneal macrophages at 10 uM after 48 hrs hrs; assay type: cell-based; conditions: macrophage
[13] = test system: Schistosoma mansoni; assay: Antimicrobial activity against Schistosoma mansoni assessed as worm vitality at 6 uM after 4 hrs; assay type: functional, organism-based
Outline: (§4)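 20-day-old worms were obtained by perfusion of BALB/c mice infected with 200 cercariae. About 20 worms/well were kept in Basch 169 with 10% bovine calf serum, preincubated 24 h at 37°C in 5% CO2, then exposed to 1, 3 or 6 µM. Vitality (feeding, flexing, gut peristalsis; death = nonmotile, shrunken, dark) was scored at 4 and 18 h in two experiments.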

[14] = test system: Leishmania major; assay: Antileishmanial activity against Leishmania major MHOM/IL/81/FE/BNI amastigotes after 48 hrs at 1 uM; assay type: functional, organism-based; outline: as §3
[15] = test system: Schistosoma mansoni; assay: Antimicrobial activity against Schistosoma mansoni assessed as worm vitality at 3 uM after 4 hrs; assay type: functional, organism-based; outline: as §4
[16] = test system: Plasmodium falciparum; assay: Antimalarial activity against chloroquine-resistant Plasmodium falciparum FcB1R after 72 hrs; assay type: functional, organism-based
[17] = test system: Trypanosoma brucei brucei; assay: Antimicrobial activity against Trypanosoma brucei brucei clone 427-221a at 1.56 uM; assay type: functional
[18] = test system: MRC5; assay: Toxicity against human MRC5 cells at 3.13 uM; assay type: cell-based; conditions: mrc5, 3.13 µM

| SMILES | EC50 [1] | EC50 [2] | EC50 [3] | MIC [3] | MCC [4] | EC50 [5] | Ratio EC50 [6] | Ratio [7] | Activity [8] | EC50 [9] | EC50 [10] | Activity [11] | Activity [12] | Activity [13] | Activity [14] | Activity [15] | EC50 [16] | Activity [17] | Activity [18] |
| --- | --- | --- | --- | --- | --- | --- | --- | --- | --- | --- | --- | --- | --- | --- | --- | --- | --- | --- | --- |
| COc1ccc2nc3cc(Cl)ccc3c(NCCCCN(CCCNc3c4ccc(Cl)cc4nc4ccc(OC)cc34)C(=O)CNC(=O)[C@H](C)N)c2c1 | 0.716 µM | 0.823 µM | 0.0064 µM | 10 µM (≈ 7.57 µg/mL) | > 10 µM | 0.491 µM | 77 | >1 | 16% | 0.7 µM | 5 µM | 0% | Toxic | – | – | – | – | – | – |
| COc1ccc2nc3cc(Cl)ccc3c(NCCCCNCCCNc3c4ccc(Cl)cc4nc4ccc(OC)nc34)c2n1 | 0.029 µM | 0.034 µM | 0.0014 µM | 0.1 µM (≈ 0.0631 µg/mL) | 7 µM | 0.119 µM | 86 | 70 | 99% | – | 0.5 µM | 85% | Toxic | Active | inactive | – | – | – | – |
| COc1ccc2nc3cc(Cl)ccc3c(NCCCN(C)CCCNc3c4ccc(Cl)cc4nc4ccc(OC)cc34)c2c1 | 0.79 µM | 1.08 µM | 0.0009 µM | 0.1 µM (≈ 0.0629 µg/mL) | 10 µM | 1.18 µM | 1326 | 100 | 99% | 6 µM | 0.5 µM | 92% | – | Active | – | Active | – | – | – |
| COc1ccc2nc3cc(Cl)ccc3c(NCCCCCCCCNc3c4ccc(Cl)cc4nc4ccc(OC)nc34)c2n1 | 0.062 µM | 0.069 µM | 0.031 µM | 1 µM (≈ 0.63 µg/mL) | > 10 µM | 26.3 µM | 859 | >10 | 42% | – | 5 µM | 59% | Toxic | – | inactive | – | – | – | – |
| O=C(C1CCCCC1)N1CC(=O)N2CCc3ccccc3C2C1 (configuration not stated) | – | – | – | – | – | – | – | – | – | – | – | – | – | Active | – | – | – | – | – |
| COc1ccc2nc3cc(Cl)ccc3c(NCCCCCCCCNc3c4ccc(Cl)cc4nc4ccc(OC)cc34)c2c1 | 0.115 µM | 0.124 µM | 0.0086 µM | 1 µM (≈ 0.628 µg/mL) | 10 µM | 1.65 µM | 191 | 10 | 99% | – | 0.5 µM | 100% | Toxic | – | inactive | – | 0.019 µM | 100% | 20% |
| CCN(CC)CCCC(C)Nc1c2ccc(Cl)cc2nc2ccc(OC)cc12 (configuration not stated) [QUINACRINE] | 0.011 µM | 0.033 µM | – | – | – | – | – | – | – | – | – | – | – | – | – | – | – | – | – |
| COc1ccc2nc3cc(Cl)ccc3c(NCCCCN(CCCNc3c4ccc(Cl)cc4nc4ccc(OC)cc34)C(=O)[C@H](C)NC(=O)OC(C)(C)C)c2c1 | 0.598 µM | 0.629 µM | 0.0035 µM | 1 µM (≈ 0.8 µg/mL) | 10 µM | 1.65 µM | 469 | 10 | 49% | – | 5 µM | 95% | Toxic | – | inactive | – | 0.33 µM | 100% | 0% |
| COc1ccc2nc3cc(Cl)ccc3c(NCCCCN(CCCNc3c4ccc(Cl)cc4nc4ccc(OC)cc34)C(=O)CNC(=O)[C@H](C)NC(=O)OC(C)(C)C)c2c1 | 0.314 µM | 0.341 µM | 0.0024 µM | 1 µM (≈ 0.857 µg/mL) | 10 µM | 0.27 µM | 111 | 10 | 37% | – | 5 µM | 53% | Toxic | – | inactive | – | – | – | – |

Source: ChEMBL document CHEMBL1143811, “Bis-acridines as lead antiparasitic agents: structure-activity analysis of a discrete compound library in vitro” (Antimicrob Agents Chemother, 2007)
